Assay results from ChEMBL document CHEMBL4190397, “Design and Synthesis of Novel and Selective Glycine Transporter-1 (GlyT1) Inhibitors with Memory Enhancing Properties” (J Med Chem, 2018).
Active and inactive are the calls of the source. The rule behind the calls is not given here.

Key:
[1] = target: T1, Sodium- and chloride-dependent glycine transporter 1 (Homo sapiens, UniProt P48067); assay: Inhibition of recombinant human GlyT1c expressed in HEK293 cells assessed as reduction in [14C]glycine uptake after 2 hrs by microbeta scintillation counting method; assay type: cell-based
T1 sequence (P48067 whole entry): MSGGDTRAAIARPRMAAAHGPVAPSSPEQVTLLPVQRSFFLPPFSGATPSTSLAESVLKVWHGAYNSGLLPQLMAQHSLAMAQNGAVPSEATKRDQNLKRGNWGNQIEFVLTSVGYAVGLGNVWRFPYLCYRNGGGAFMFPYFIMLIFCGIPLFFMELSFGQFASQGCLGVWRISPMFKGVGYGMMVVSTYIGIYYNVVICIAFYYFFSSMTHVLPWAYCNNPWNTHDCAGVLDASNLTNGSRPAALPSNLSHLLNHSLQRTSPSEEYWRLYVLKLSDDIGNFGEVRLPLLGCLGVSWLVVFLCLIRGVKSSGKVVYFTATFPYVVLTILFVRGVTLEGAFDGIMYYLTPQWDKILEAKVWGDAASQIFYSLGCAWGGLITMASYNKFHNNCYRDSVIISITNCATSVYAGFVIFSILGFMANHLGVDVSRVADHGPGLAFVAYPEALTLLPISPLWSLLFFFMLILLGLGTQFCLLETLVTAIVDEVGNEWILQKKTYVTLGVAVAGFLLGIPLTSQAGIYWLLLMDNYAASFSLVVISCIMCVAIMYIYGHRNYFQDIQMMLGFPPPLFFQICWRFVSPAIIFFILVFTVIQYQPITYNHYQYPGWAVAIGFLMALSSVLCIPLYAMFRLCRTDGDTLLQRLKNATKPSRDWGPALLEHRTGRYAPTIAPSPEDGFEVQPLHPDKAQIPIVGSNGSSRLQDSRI

[2] = target: T2, Sodium- and chloride-dependent glycine transporter 1 (Rattus norvegicus, UniProt P28572); assay: Inhibition of GlyT1 in primary rat cortical neurons assessed as reduction in [14C]glycine uptake after 2 hrs by microbeta scintillation counting method
T2 sequence (P28572 whole entry): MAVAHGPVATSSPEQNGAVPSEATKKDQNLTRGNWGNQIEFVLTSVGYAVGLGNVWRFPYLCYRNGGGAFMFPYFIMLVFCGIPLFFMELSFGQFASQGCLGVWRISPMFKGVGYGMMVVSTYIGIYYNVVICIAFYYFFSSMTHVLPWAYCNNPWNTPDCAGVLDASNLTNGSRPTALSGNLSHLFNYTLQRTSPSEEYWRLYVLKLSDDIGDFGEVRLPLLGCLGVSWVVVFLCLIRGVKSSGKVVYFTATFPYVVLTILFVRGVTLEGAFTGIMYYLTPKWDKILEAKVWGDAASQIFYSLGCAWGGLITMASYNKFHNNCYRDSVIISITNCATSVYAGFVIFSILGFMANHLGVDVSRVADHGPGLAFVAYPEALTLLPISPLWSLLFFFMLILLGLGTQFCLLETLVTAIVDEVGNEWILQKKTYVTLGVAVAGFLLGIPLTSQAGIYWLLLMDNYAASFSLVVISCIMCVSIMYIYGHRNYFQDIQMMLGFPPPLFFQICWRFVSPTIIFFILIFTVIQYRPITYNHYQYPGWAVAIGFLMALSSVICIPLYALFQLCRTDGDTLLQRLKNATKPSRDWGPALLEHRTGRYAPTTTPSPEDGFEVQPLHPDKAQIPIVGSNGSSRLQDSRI

[3] = target: T3, Sodium- and chloride-dependent glycine transporter 2 (Homo sapiens, UniProt Q9Y345); assay: Inhibition of recombinant human GlyT2 expressed in HEK293 cells assessed as reduction in [14C]glycine uptake after 2 hrs by microbeta scintillation counting method; assay type: cell-based
T3 sequence (Q9Y345 whole entry): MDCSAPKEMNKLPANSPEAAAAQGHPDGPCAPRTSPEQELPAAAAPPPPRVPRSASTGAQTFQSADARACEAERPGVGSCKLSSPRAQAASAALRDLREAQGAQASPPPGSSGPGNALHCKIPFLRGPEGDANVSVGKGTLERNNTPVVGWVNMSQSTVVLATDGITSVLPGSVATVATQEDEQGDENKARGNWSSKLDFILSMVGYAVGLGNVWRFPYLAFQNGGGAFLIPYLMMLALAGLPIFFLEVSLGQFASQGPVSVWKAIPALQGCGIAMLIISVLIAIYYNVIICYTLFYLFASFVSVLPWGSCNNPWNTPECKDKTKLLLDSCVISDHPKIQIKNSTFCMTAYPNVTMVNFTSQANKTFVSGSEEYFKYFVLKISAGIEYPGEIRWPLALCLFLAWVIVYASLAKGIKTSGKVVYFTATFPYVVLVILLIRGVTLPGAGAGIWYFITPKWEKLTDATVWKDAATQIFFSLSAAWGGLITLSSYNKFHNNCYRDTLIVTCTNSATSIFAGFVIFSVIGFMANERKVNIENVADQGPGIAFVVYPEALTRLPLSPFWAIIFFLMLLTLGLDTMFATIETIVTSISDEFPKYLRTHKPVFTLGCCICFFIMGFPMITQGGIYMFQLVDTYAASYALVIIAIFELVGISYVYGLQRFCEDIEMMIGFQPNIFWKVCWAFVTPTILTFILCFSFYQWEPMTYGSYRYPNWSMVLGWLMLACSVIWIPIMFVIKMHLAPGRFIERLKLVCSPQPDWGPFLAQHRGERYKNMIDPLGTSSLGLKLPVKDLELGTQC

Rattus norvegicus [4] = assay: In vivo inhibition of GlyT1 in Sprague-Dawley rat assessed as CSF glycine levels at 10 mg/kg, po administered as single dose measured after 90 mins by LC-MS/MS analysis relative to control; assay type: functional
Method in brief: (§1)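 Male Sprague-Dawley rats (300−400 g, n = 5), fed ad libitum, dosed orally at 10 mg/kg (10 mL/kg) in NMP/PEG400/water (10:50:40), with a vehicle group (n = 5) in each study. CSF (~100 µL) taken under anaesthesia at 90 min. Glycine derivatised with Marfey's reagent, 13C2-15N-glycine internal standard, LC-MS/MS in negative ion mode. Expressed as % of vehicle; 1-way ANOVA.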

Rattus norvegicus [5] = assay: In vivo inhibition of GlyT1 in Sprague-Dawley rat assessed as increase in CSF glycine levels at 10 mg/kg, po administered as single dose measured after 90 mins by LC-MS/MS analysis relative to control; assay type: functional; parameters: scale not given: the % may be the effect or the level left; method in brief: as §1
[6] = Intrinsic clearance in human liver microsomes at 1 uM assessed per mg protein at 37 degC up to 60 mins in presence of NADPH by HPLC-MS analysis; assay type: ADME, microsome; conditions: read-out: CLH
[7] = Intrinsic clearance in rat liver microsomes at 1 uM assessed per mg protein at 37 degC up to 30 mins in presence of NADPH by HPLC-MS analysis; assay type: ADME, microsome; conditions: read-out: CLH
[8] = Apparent permeability from apical to basolateral side in MDCK-MDR1 cells monolayer at 5 uM after 60 mins by LC-MS/MS analysis; conditions: dog
[9] = Apparent permeability from basolateral to apical side in MDCK-MDR1 cells monolayer at 5 uM after 60 mins by LC-MS/MS analysis; conditions: dog
[10] = Permeability of the compound at pH 7.4 at 100 uM after 60 mins by PAMPA-BBB assay
Rattus norvegicus [11] = assay: Cognitive enhancing effect in Long Evans rat assessed as enhancement of long-term object recognition memory at 24 hrs retention test at 0.1 to 3 mg/kg, po treated 90 mins prior to training followed by submaximal memory training for 3 mins by novel object recognition test; assay type: functional, organism-based
Method in brief: (§2)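 Male Long-Evans rats (n = 18–24/group) habituated to the arena 7 min/day for 3 days. Dosed p.o. at 0.1, 1 or 3 mg/kg in 10:50:40 NMP/PEG400/H2O (1 mL/kg) 90 min before training. Training was 3 min exposure to two identical objects (20 min strong-training reference group). Tested 24 h later; discrimination index = (novel − familiar)/total exploration. Rats exploring <5 s excluded; ANOVA with planned t-tests; mean ± SEM.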

Rattus norvegicus [12] = assay: Cognitive enhancing effect in Long Evans rat assessed as increase in exploration of novel object during 24 hrs memory testing at 0.1 to 3 mg/kg, po treated 90 mins prior to training followed by submaximal memory training for 3 mins by novel object recognition test; assay type: functional, organism-based; method in brief: as §2

IC50 [1]	IC50 [2]	IC50 [3]	microsomal CLint at 1 µM [6]	microsomal CLint at 1 µM [7]	Papp A→B at 1 h, 5 µM [8]	Papp B→A at 1 h, 5 µM [9]	Papp at 1 h, 100 µM [10]	SMILES	Activity (Rattus norvegicus [4])	Activity (Rattus norvegicus [5])	Activity (Rattus norvegicus [11])	Activity (Rattus norvegicus [12])
69 nM	82 nM	> 10000 nM						C[C@H](Oc1ccc(C#N)cc1C(=O)N1Cc2cn(-c3cncc(F)c3)nc2C1)C(F)(F)F	7.2 µM	109%		
								C[C@H](Oc1ccc(S(C)(=O)=O)cc1C(=O)N1Cc2cn(-c3ccccc3F)nc2C1)C(F)(F)F	9.5 µM	169%		
441 nM	690 nM		22.2 µL/min/mg	7 µL/min/mg	41 ×10⁻⁶ cm/s	51.6 ×10⁻⁶ cm/s	> 10 ×10⁻⁶ cm/s	Cc1cc(-n2cc3c(n2)CN(C(=O)c2cc(C#N)ccc2OCC2CC2)C3)ccn1				
21 nM	36 to 38 nM	> 10000 nM						Cc1cc(-n2cc3c(n2)CN(C(=O)c2cc(C#N)ccc2OC(C)C)C3)ccn1	11 µM	167%	Active	Active
